≈ marks a conversion by molar mass, not a printed value.
What was measured:
[1] = system: Cryptococcus neoformans; assay: Growth inhibition of Cryptococcus neoformans ATCC 32264 at 7.8 ug/ml incubated for 48 hrs under dark condition by broth microdilution method relative to control; format: functional; settings: ATCC 32264, 48 h, read-out: GI
Method in brief: (§1)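 CLSI M27-A3 broth microdilution in RPMI-1640, DMSO ≤1%. Inoculum 1-5 × 10^3 CFU/mL. Incubated 48 h at 30 °C, dark. % inhibition = 100 − (OD405 test − sterility control)/(OD405 growth control − sterility control), with growth and sterility control wells. Triplicate.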

[2] = system: U-937; assay: Cytotoxicity against human U937 cells after 72 hrs by MTT assay; format: cell-based; settings: u-937, 72 h
Method in brief: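 Exponentially growing U-937 at 1 × 10^5 cells/mL in RPMI-1640 with 10% FBS were exposed to 200, 50, 12.5 and 3.125 µg/mL for 72 h at 37 °C, 5% CO2. MTT for 3 h, stopped with isopropanol/SDS, formazan read at 570 nm, blank-corrected. LC50 by Probit from % viability against untreated cells. Triplicate, at least two independent experiments.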

[3] = system: Plasmodium falciparum; assay: Antiplasmodial activity against chloroquine-sensitive Plasmodium falciparum 3D7 assessed as reduction in parasitic LDH activity after 48 hrs by Malstat reagent based […] method; format: functional; settings: 3D7, 48 h
Method in brief: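 Unsynchronized P. falciparum 3D7 at 0.5% parasitemia and 1% hematocrit in RPMI with 3% Albumax II. Exposed to 100, 25, 6.25 and 1.56 µg/mL for 48 h at 37 °C under 90% N2/5% CO2/5% O2. After three freeze-thaw cycles, LDH measured with Malstat and NBT/PES, 1 h in the dark, read at 650 nm. IC50 by Probit; triplicate, ≥2 experiments.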

[4] = system: Pseudomonas aeruginosa; assay: Antibacterial activity against Pseudomonas aeruginosa ATCC 27853 after 24 hrs by resazurin dye based microdilution assay; format: functional; settings: ATCC 27853, 24 h
Method in brief: (§2)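 MIC taken as the lowest concentration giving visible inhibition and/or by resazurin (1 mg/mL). Gentamicin was the control. Run in duplicate, repeated at least three times.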

[5] = system: Neisseria gonorrhoeae; assay: Antibacterial activity against beta lactamase positive Neisseria gonorrhoeae ATCC 31426 by oxidase test; format: functional
Method in brief: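 Agar dilution MIC on GC agar with 1% isovitalex containing increasing compound concentrations. Plates inoculated with about 1×10^4 CFU (5 µL). MIC is the lowest concentration that inhibited growth, with growth confirmed by oxidase test. Run in duplicate, repeated at least three times.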

[6] = system: Klebsiella pneumoniae; assay: Antibacterial activity against carbapenemase positive Klebsiella pneumoniae BAA 1705 after 24 hrs by resazurin dye based microdilution assay; format: functional; settings: BAA 1705, 24 h; method in brief: as §2
[7] = system: Candida albicans; assay: Growth inhibition of Candida albicans ATCC 10231 at 7.8 ug/ml incubated for 48 hrs under dark condition by broth microdilution method relative to control; format: functional; settings: ATCC 10231, 48 h, read-out: GI; method in brief: as §1
[8] = system: Cryptococcus neoformans; assay: Growth inhibition of Cryptococcus neoformans ATCC 32264 at 125 ug/ml incubated for 48 hrs under dark condition by broth microdilution method relative to control; format: functional; settings: ATCC 32264, 48 h, read-out: GI; method in brief: as §1
[9] = system: Cryptococcus neoformans; assay: Antifungal activity against Cryptococcus neoformans ATCC 32264 incubated for 48 hrs under dark condition by broth microdilution method; format: functional; settings: ATCC 32264, 48 h
Method in brief: (§3)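 CLSI M27-A3 broth microdilution in RPMI-1640, DMSO ≤1%, compounds at 250-0.98 µg/mL final. Inoculum 1-5 × 10^3 CFU/mL. Incubated 48 h at 30 °C in a moist dark chamber, read at OD405. MIC80 and MIC50 taken from % inhibition dose-response curves (mean ± SEM, triplicate). Amphotericin B was the positive control.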

[10] = system: Candida albicans; assay: Growth inhibition of Candida albicans ATCC 10231 at 15.62 ug/ml incubated for 48 hrs under dark condition by broth microdilution method relative to control; format: functional; settings: ATCC 10231, 48 h, read-out: GI; method in brief: as §1
[11] = system: Staphylococcus aureus; assay: Antibacterial activity against methicillin-resistant Staphylococcus aureus ATCC 43300 after 24 hrs by resazurin dye based microdilution assay; format: functional; settings: ATCC 43300, 24 h
Method in brief: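 Broth microdilution in Mueller Hinton broth, inoculum 5 × 10^5 – 8 × 10^5. Compound stocks diluted in MHB with 5% DMSO and 0.1% Tween 80. Incubation 24 h at 35-37 °C. MIC is the lowest concentration with visible growth inhibition and/or by resazurin (1 mg/mL) read-out. Gentamicin as control. Run in duplicate, replicated at least three times.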

[12] = system: Cryptococcus neoformans; assay: Growth inhibition of Cryptococcus neoformans ATCC 32264 at 31.25 ug/ml incubated for 48 hrs under dark condition by broth microdilution method relative to control; format: functional; settings: ATCC 32264, 48 h, read-out: GI; method in brief: as §1
[13] = system: Candida albicans; assay: Antifungal activity against Candida albicans ATCC 10231 incubated for 48 hrs under dark condition by broth microdilution method; format: functional; settings: ATCC 10231, 48 h; method in brief: as §3
[14] = system: Klebsiella pneumoniae; assay: Antibacterial activity against ESBL positive Klebsiella pneumoniae ATCC 700603 after 24 hrs by resazurin dye based microdilution assay; format: functional; settings: Klebsiella pneumoniae, 700603, 24 h; method in brief: as §2
[15] = system: Candida albicans; assay: Growth inhibition of Candida albicans ATCC 10231 at 125 ug/ml incubated for 48 hrs under dark condition by broth microdilution method relative to control; format: functional; settings: ATCC 10231, 48 h, read-out: GI; method in brief: as §1
[16] = system: Cryptococcus neoformans; assay: Growth inhibition of Cryptococcus neoformans ATCC 32264 at 250 ug/ml incubated for 48 hrs under dark condition by broth microdilution method relative to control; format: functional; settings: ATCC 32264, 48 h, read-out: GI; method in brief: as §1
[17] = system: Candida albicans; assay: Growth inhibition of Candida albicans ATCC 10231 at 31.25 ug/ml incubated for 48 hrs under dark condition by broth microdilution method relative to control; format: functional; settings: ATCC 10231, 48 h, read-out: GI; method in brief: as §1
[18] = system: Candida albicans; assay: Growth inhibition of Candida albicans ATCC 10231 at 250 ug/ml incubated for 48 hrs under dark condition by broth microdilution method relative to control; format: functional; settings: ATCC 10231, 48 h, read-out: GI; method in brief: as §1
[19] = system: Trypanosoma cruzi; assay: Antitrypanosomal activity against Trypanosoma cruzi Tulahuen intracellular amastigote harboring LacZ infected in human U937 cells after 72 hrs by CPRG/Nonidet reagent based spectrophotometric method; format: functional, cell-based; settings: U-937, 72 h
Method in brief: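 U-937 cells at 2.5 × 10^5 cells/mL in RPMI-1640 with 10% serum and 0.1 µg/mL PMA were infected with β-galactosidase-transfected Tulahuen epimastigotes at 5 parasites per cell. Infected cells were exposed to 50, 12.5, 3.125 and 0.78 µg/mL for 72 h. CPRG (100 uM) and 0.1% Nonidet P-40 were added for 3 h, read at 570 nm. EC50 by Probit. Triplicate, at least two experiments; benznidazole as reference.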

[20] = system: Leishmania panamensis; assay: Antileshmanial activity against EpiR/GFP fused Leishmania panamensis MHOM/CO/87/UA140 intracellular amastigotes infected in human […] cells after 72 hrs by flow cytometric method; format: functional, cell-based; settings: MHOM/CO/87/UA140, 72 h
Method in brief: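 PMA-treated U-937 cells (3 × 10^5 cells/mL) infected with stationary-phase GFP L. panamensis promastigotes (15:1), 3 h at 34 °C, then washed. After 24 h, compounds added at 50, 12.5, 3.125 and 0.78 µg/mL for 72 h at 37 °C. EC50 by Probit; triplicate, two experiments.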

[21] = system: Staphylococcus aureus; assay: Antibacterial activity against methicillin-sensitive Staphylococcus aureus ATCC 25923 after 24 hrs by resazurin dye based microdilution assay; format: functional; settings: ATCC 25923, 24 h; method in brief: as §2
[22] = system: Escherichia coli; assay: Antibacterial activity against Escherichia coli ATCC 25922 after 24 hrs by resazurin dye based microdilution assay; format: functional; settings: ATCC 25922, 24 h; method in brief: as §2
[23] = system: Staphylococcus aureus; assay: Antibacterial activity against vancomycin-intermediate Staphylococcus aureus after 24 hrs by resazurin dye based microdilution assay; format: functional; method in brief: as §2
[24] = system: Candida albicans; assay: Growth inhibition of Candida albicans ATCC 10231 at 3.4 ug/ml incubated for 48 hrs under dark condition by broth microdilution method relative to control; format: functional; settings: ATCC 10231, 48 h, read-out: GI
[25] = system: Cryptococcus neoformans; assay: Growth inhibition of Cryptococcus neoformans ATCC 32264 at 15.62 ug/ml incubated for 48 hrs under dark condition by broth microdilution method relative to control; format: functional; settings: ATCC 32264, 48 h, read-out: GI; method in brief: as §1
[26] = system: Cryptococcus neoformans; assay: Growth inhibition of Cryptococcus neoformans ATCC 32264 at 62.5 ug/ml incubated for 48 hrs under dark condition by broth microdilution method relative to control; format: functional; settings: ATCC 32264, 48 h, read-out: GI; method in brief: as §1
[27] = system: Cryptococcus neoformans; assay: Growth inhibition of Cryptococcus neoformans ATCC 32264 at 3.4 ug/ml incubated for 48 hrs under dark condition by broth microdilution method relative to control; format: functional; settings: ATCC 32264, 48 h, read-out: GI
[28] = system: Candida albicans; assay: Growth inhibition of Candida albicans ATCC 10231 at 62.5 ug/ml incubated for 48 hrs under dark condition by broth microdilution method relative to control; format: functional; settings: ATCC 10231, 48 h, read-out: GI; method in brief: as §1

SMILES	inhibition of growth at 7.8 µg/mL [1]	LC50 [2]	EC50 [3]	MIC [4]	MIC [5]	MIC [6]	inhibition of growth at 7.8 µg/mL [7]	inhibition of growth at 125 µg/mL [8]	MIC50 [9]	MIC80 [9]	inhibition of growth at 15.62 µg/mL [10]	MIC [11]	inhibition of growth at 31.25 µg/mL [12]	MIC50 [13]	MIC80 [13]	MIC [14]	inhibition of growth at 125 µg/mL [15]	inhibition of growth at 250 µg/mL [16]	inhibition of growth at 31.25 µg/mL [17]	inhibition of growth at 250 µg/mL [18]	further results
Cc1ccc(C2=NN(C=O)C(c3cccc(Nc4ccnc5cc(Cl)ccc45)c3)C2)cc1 (stereo not given)	31.1%	1.3 µg/mL (≈ 2.95 µM)	16.2 µg/mL (≈ 36.7 µM)	> 1000 µg/mL	> 1000 µg/mL	> 1000 µg/mL	13.7%	50.7%	125 µg/mL (≈ 283 µM)	≥ 250 µg/mL	22.6%	> 1000 µg/mL	44.4%	≥ 250 µg/mL	≥ 250 µg/mL	> 1000 µg/mL	28.5%	76%	23%	48.4%	EC50 [19]: 0.96 µg/mL (≈ 2.18 µM); EC50 [20]: 2.19 µg/mL (≈ 4.97 µM); MIC [21]: > 1000 µg/mL; MIC [22]: > 1000 µg/mL; MIC [23]: > 1000 µg/mL; inhibition of growth at 3.4 µg/mL [24]: 12.7%; inhibition of growth at 15.62 µg/mL [25]: 43.6%; inhibition of growth at 62.5 µg/mL [26]: 44.5%; inhibition of growth at 3.4 µg/mL [27]: 24.8%; inhibition of growth at 62.5 µg/mL [28]: 24.3%
CC(=O)N1N=C(c2ccc(Cl)cc2)CC1c1cccc(Nc2ccnc3cc(Cl)ccc23)c1 (stereo not given)	26.7%	17 µg/mL (≈ 35.8 µM)	26.3 µg/mL (≈ 55.4 µM)	> 1000 µg/mL	> 1000 µg/mL	> 1000 µg/mL	19.6%	53.4%	125 µg/mL (≈ 263 µM)	250 µg/mL (≈ 526 µM)	20%	> 1000 µg/mL	28.1%	≥ 250 µg/mL	≥ 250 µg/mL	> 1000 µg/mL	38.8%	100%	21.6%	40.9%	EC50 [19]: 6.57 µg/mL (≈ 13.8 µM); EC50 [20]: 5.53 µg/mL (≈ 11.6 µM); MIC [21]: > 1000 µg/mL; MIC [22]: > 1000 µg/mL; MIC [23]: > 1000 µg/mL; inhibition of growth at 3.4 µg/mL [24]: 14.7%; inhibition of growth at 15.62 µg/mL [25]: 18.7%; inhibition of growth at 62.5 µg/mL [26]: 32.2%; inhibition of growth at 3.4 µg/mL [27]: 11.1%; inhibition of growth at 62.5 µg/mL [28]: 22.5%
Clc1ccc(N2N=C(c3ccc(Br)cc3)CC2c2cccc(Nc3ccnc4cc(Cl)ccc34)c2)cc1 (stereo not given)	0%	35.7 µg/mL (≈ 60.7 µM)	10.3 µg/mL (≈ 17.4 µM)	> 1000 µg/mL	> 1000 µg/mL	> 1000 µg/mL	6.28%	23%	≥ 250 µg/mL	≥ 250 µg/mL	6.77%	> 1000 µg/mL	17%	≥ 250 µg/mL	≥ 250 µg/mL	> 1000 µg/mL	23.4%	27.5%	7.39%	39.6%	EC50 [19]: 29.5 µg/mL (≈ 50.1 µM); EC50 [20]: 16 µg/mL (≈ 27.2 µM); MIC [21]: > 1000 µg/mL; MIC [22]: > 1000 µg/mL; MIC [23]: > 1000 µg/mL; inhibition of growth at 3.4 µg/mL [24]: 3.47%; inhibition of growth at 15.62 µg/mL [25]: 0.14%; inhibition of growth at 62.5 µg/mL [26]: 17.8%; inhibition of growth at 3.4 µg/mL [27]: 0%; inhibition of growth at 62.5 µg/mL [28]: 13.7%

Reference: ChEMBL document CHEMBL4038284, “Synthesis of novel quinoline-based 4,5-dihydro-1H-pyrazoles as potential anticancer, antifungal, antibacterial and antiprotozoal agents” (Eur J Med Chem, 2017)
